Data taken from the M2OR odorant receptor database.
Residue numbers refer to the chain shown, from its start.

Columns and labels:
Settings in all cases: stereoisomer not certain
O56A4 I247V = system: T1, O56A4 I247V
T1 sequence (whole entry): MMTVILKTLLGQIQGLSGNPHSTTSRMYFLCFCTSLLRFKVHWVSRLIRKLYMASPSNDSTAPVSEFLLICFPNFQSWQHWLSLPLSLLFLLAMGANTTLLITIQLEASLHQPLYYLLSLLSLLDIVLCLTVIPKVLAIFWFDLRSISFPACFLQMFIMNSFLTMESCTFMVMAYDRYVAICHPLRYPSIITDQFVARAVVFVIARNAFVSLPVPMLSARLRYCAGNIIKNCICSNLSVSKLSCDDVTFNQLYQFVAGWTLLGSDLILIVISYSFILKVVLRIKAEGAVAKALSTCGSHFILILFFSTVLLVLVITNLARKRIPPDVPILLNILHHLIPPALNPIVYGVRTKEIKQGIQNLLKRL
Summary of the method: (§1)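 Transient luciferase assays in mammalian cell lines were common, though methods varied by source. The values come from published papers and their supplementary material, with extra details from the original authors when needed. Responsive refers to a measured signal the original authors judged statistically different from baseline, and non-responsive (inactive) to the remainder.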

O56A4 = system: T2, O56A4
T2 sequence (whole entry): T1 sequence (whole entry) with V247I
Summary of the method: as §1

O56A5 V104L = system: T3, O56A5 V104L
T3 sequence (whole entry): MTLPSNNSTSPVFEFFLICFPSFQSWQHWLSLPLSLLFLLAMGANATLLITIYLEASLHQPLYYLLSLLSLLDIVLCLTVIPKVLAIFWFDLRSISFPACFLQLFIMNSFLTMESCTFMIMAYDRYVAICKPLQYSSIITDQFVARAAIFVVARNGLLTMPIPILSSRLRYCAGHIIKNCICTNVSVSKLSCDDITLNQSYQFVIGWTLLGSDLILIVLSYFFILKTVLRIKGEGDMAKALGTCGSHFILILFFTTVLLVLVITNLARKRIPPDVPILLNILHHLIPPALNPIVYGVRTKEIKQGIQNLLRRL
Summary of the method: as §1

O56B1 C106R L214F = system: T4, O56B1 C106R L214F
T4 sequence (whole entry): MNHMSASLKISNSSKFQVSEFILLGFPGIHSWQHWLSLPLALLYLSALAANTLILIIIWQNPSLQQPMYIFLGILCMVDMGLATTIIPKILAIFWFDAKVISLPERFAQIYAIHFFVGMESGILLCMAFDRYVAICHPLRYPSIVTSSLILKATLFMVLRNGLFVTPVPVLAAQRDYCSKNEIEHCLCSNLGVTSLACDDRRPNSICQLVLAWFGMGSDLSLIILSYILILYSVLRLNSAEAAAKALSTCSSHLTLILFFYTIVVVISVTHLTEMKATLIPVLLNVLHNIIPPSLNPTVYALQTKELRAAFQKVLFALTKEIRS
Summary of the method: as §1

O56B1 L214F = system: T5, O56B1 L214F
T5 sequence (whole entry): T4 sequence (whole entry) with R106C
Summary of the method: as §1

O56B4 = system: T6, O56B4
T6 sequence (whole entry): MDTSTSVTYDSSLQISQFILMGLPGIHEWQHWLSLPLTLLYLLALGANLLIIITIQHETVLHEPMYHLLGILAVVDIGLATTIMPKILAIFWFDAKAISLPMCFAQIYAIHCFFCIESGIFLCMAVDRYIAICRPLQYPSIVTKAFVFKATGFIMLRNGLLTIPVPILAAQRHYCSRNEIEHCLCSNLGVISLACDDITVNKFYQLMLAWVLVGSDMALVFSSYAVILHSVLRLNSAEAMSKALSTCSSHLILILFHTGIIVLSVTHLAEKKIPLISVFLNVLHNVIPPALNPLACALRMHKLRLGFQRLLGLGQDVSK
Summary of the method: as §1

O5AC2 = system: T7, O5AC2
T7 sequence (whole entry): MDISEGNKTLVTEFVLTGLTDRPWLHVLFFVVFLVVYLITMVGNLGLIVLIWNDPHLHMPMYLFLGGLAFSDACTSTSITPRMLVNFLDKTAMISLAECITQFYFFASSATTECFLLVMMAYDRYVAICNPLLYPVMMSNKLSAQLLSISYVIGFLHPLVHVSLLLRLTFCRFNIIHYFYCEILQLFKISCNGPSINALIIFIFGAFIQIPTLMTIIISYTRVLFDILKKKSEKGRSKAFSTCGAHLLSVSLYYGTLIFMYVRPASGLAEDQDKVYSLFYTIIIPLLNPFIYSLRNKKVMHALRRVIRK
Summary of the method: as §1

O5AK2 M92I = system: T8, O5AK2 M92I
T8 sequence (whole entry): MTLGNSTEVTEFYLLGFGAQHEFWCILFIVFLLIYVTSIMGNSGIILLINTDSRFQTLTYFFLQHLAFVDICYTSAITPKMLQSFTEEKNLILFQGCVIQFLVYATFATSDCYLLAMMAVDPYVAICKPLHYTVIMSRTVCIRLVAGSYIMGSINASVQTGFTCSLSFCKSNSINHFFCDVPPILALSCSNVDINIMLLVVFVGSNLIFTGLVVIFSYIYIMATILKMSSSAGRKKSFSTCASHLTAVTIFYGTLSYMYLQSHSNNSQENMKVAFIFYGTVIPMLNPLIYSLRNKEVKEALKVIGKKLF
Summary of the method: as §1

O5AN1 C142Y L289F = system: T9, O5AN1 C142Y L289F
T9 sequence (whole entry): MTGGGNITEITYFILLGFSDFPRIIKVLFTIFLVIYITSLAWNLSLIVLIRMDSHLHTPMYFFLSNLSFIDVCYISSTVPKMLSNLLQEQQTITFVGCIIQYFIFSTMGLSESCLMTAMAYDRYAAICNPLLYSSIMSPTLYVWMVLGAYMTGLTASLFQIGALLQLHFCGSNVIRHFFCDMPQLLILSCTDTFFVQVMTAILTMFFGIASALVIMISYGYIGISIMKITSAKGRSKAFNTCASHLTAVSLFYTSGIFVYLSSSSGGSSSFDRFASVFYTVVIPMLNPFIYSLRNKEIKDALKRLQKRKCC
Summary of the method: as §1

O5AN1 L289F = system: T10, O5AN1 L289F
T10 sequence (whole entry): T9 sequence (whole entry) with Y142C
Summary of the method: as §1

O5AP2 A105T = system: T11, O5AP2 A105T
T11 sequence (whole entry): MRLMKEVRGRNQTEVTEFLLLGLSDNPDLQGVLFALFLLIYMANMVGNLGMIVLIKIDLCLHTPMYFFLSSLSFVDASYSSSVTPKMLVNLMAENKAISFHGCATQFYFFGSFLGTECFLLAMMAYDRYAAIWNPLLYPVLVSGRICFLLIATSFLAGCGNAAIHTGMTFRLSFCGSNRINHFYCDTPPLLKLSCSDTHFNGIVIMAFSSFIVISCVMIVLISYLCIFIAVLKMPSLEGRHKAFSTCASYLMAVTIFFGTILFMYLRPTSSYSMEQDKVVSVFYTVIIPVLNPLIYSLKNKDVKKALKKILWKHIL
Summary of the method: as §1

O5AU1 = system: T12, O5AU1
T12 sequence (whole entry): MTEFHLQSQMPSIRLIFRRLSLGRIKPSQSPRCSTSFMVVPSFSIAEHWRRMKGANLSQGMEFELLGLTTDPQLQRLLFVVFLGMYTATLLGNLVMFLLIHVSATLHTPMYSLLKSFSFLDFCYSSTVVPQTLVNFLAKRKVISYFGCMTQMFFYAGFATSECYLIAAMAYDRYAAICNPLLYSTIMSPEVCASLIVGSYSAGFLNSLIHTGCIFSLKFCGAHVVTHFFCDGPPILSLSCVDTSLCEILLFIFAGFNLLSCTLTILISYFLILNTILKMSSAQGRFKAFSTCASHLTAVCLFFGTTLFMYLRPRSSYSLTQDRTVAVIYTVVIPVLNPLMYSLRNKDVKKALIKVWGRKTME
Summary of the method: as §1

O5H14 = system: T13, O5H14
T13 sequence (whole entry): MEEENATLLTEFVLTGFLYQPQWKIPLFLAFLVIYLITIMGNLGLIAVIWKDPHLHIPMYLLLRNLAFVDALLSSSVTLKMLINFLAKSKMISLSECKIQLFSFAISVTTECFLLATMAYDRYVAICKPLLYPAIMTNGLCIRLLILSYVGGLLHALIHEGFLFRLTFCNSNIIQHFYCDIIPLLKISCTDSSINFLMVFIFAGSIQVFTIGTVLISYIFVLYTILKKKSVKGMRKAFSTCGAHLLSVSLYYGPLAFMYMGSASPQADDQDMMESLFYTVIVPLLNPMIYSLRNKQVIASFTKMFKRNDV
Summary of the method: as §1

O5H15 V108I S148T T167S = system: T14, O5H15 V108I S148T T167S
T14 sequence (whole entry): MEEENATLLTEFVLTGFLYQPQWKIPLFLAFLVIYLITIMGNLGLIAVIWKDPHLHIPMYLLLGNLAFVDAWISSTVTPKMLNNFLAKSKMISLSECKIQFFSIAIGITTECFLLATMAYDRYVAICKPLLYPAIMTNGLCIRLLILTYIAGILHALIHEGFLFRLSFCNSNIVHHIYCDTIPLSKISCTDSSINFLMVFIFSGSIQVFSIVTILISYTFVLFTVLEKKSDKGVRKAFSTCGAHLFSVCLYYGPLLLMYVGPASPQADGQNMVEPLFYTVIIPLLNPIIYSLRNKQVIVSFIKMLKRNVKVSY
Summary of the method: as §1

O6C65 T222A = system: T15, O6C65 T222A
T15 sequence (whole entry): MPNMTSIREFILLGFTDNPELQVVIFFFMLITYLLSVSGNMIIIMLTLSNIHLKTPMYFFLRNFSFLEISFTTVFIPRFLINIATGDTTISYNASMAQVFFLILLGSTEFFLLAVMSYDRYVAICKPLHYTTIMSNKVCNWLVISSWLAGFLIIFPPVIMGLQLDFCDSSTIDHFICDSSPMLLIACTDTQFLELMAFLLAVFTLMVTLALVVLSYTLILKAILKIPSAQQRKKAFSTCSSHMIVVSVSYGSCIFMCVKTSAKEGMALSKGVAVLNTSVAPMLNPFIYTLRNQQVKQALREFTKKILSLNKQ
Summary of the method: as §1

O6C70 L181P = system: T16, O6C70 L181P
T16 sequence (whole entry): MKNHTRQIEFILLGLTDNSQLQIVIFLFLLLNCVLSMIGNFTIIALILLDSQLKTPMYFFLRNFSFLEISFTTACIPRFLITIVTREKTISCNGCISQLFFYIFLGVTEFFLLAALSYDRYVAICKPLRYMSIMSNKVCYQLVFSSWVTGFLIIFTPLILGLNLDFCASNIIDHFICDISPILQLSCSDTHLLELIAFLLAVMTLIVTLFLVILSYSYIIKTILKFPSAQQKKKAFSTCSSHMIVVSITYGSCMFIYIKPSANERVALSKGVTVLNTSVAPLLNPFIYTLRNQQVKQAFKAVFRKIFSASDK
Summary of the method: as §1

O7E24 S193F P242S = system: T17, O7E24 S193F P242S
T17 sequence (whole entry): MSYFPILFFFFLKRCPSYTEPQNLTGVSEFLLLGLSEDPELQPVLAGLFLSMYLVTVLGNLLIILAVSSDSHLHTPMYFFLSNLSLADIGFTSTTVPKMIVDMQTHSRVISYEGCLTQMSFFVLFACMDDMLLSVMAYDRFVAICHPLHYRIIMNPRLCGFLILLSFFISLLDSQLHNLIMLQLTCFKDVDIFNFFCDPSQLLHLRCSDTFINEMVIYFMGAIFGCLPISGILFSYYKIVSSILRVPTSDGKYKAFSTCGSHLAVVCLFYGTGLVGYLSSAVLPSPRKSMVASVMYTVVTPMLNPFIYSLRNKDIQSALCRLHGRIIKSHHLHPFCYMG
Summary of the method: as §1

O7E24 = system: T18, O7E24
T18 sequence (whole entry): T17 sequence (whole entry) with F193S
Summary of the method: as §1

OR10A2 (Homo sapiens) = molecular target: T19, OR10A2 (Homo sapiens) (UniProt Q9H208)
T19 sequence (whole entry): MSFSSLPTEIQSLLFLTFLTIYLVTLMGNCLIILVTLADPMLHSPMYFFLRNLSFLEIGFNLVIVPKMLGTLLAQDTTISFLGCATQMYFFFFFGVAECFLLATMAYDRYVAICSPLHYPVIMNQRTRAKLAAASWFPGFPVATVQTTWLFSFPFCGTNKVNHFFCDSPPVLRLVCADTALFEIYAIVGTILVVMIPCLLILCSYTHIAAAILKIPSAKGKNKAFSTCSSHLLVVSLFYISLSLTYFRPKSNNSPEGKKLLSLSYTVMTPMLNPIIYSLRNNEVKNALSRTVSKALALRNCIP
Summary of the method: as §1

O5AN1 = system: T20, O5AN1
T20 sequence (whole entry): T9 sequence (whole entry) with K26T, Y142C, F159S, C190S, Q197R, V214I, Y221S, F289L, K309R
Summary of the method: as §1

Measured: odorant receptor agonist call;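 further: active if original authors judged signal statistically different from baseline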

CC1=NC(C)C(C)S1 (stereo not given)
inactive: O56A4 I247V | O56A4 | O56A5 V104L | O56B1 C106R L214F | O56B1 L214F | O56B4 | O5AC2 | O5AK2 M92I | O5AN1 C142Y L289F | O5AN1 L289F | O5AP2 A105T | O5AU1 | O5H14 | O5H15 V108I S148T T167S | O6C65 T222A | O6C70 L181P | O7E24 S193F P242S | O7E24 | OR10A2 (Homo sapiens)

OC1CCCCCCCCCCCCCC1
active: O5AN1

CCC1OC(C)=C(O)C1=O (stereo not given)
inactive: O56A4 I247V | O56A4 | O56A5 V104L | O56B1 C106R L214F | O56B1 L214F | O56B4 | O5AC2 | O5AK2 M92I | O5AN1 C142Y L289F | O5AN1 L289F | O5AP2 A105T | O5AU1 | O5H14 | O5H15 V108I S148T T167S | O6C65 T222A | O6C70 L181P | O7E24 S193F P242S | O7E24 | OR10A2 (Homo sapiens)

O=C1CCCCCCCCCCCCCC1
active: O5AN1
